Molecules are shown by their SMILES.

For this experiment, the system named is HEp-2 RSV Long CPE inhibition, luminescence viability. In words: antiviral activity against respiratory syncytial virus – cell-based, synthesized compounds, set 13, dose response (AID 588455). In a few lines: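 Detection: luminescence-based measurement of viral cytopathic effect. Material: HEp-2 human cells infected with RSV strain Long. Schedule: 6 days of virus and compound exposure at 37 °C. Read-out basis: % CPE inhibition and IC50 (4-parameter fit, 0–100 fixed). Reagent: RSV strain Long virus at MOI 0.45.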
For `COCCCNC(=O)c1ccc(Cn2c(=O)c3ccccc3n(Cc3ccc(Cl)cc3)c2=O)cc1`, the IC50 was 970 nM.

Take `COCCCNC(=O)c1ccc(Cn2c(=O)c3ccccc3n(Cc3ccc(Br)cc3)c2=O)cc1`: the IC50 is 480 nM.

For `COCCCNC(=O)c1ccc(Cn2c(=O)c3ccccc3n(Cc3ccc([N+](=O)[O-])cc3)c2=O)cc1`, the IC50 is 480 nM.

Source of the values: PubChem BioAssay AID588455 (Southern Research Specialized Biocontainment Screening …, 2011).
